Measured values reported in ChEMBL document CHEMBL4732044, “Discovery of a promising agent IQZ23 for the treatment of obesity and related metabolic disorders” (Eur J Med Chem, 2020).
Activity calls are given as the source filed them. The rule behind the calls is not given here.

Experiments:
3T3-L1 [1] = assay: Inhibition of mouse 3T3-L1 cells adipocyte differentiation assessed as reduction in adipogenic cocktail-induced fatty acid synthase protein expression at 0.3 to 1 uM after 6 days by Western blot analysis; format: functional, cell-based; conditions: dose 0.3-1 µM, time 6.0 day
Method in brief: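 3T3-L1 preadipocytes were differentiated with cocktail for 3 days, then insulin medium for 3 days, with compound (0.3 or 1 µM) present throughout. Cells were harvested on day 6 and proteins measured by Western blot, with densitometry normalized to actin.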

Mus musculus [2] = assay: Anti-hyperglycemic activity in high fat diet-induced obese C57BL/6J mouse model assessed as decrease in blood glucose level at 20 mg/kg, ip; format: functional, organism-based; conditions: time hrs <=24, TDE = time-dependent effect
Method in brief: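 C57BL/6J mice fed HFC diet (60% fat, 1% cholesterol). Single i.p. injection of saline or compound at 20 mg/kg. Blood glucose measured with a glucose monitor at 0, 0.5, 1, 2, 4, 8, 12 and 24 h.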

[3] = AUC(0 to infinity) in Sprague-Dawley rat at 5 mg/kg, po up to 24 hrs by LC-MS/MS analysis; format: ADME, organism-based; parameters: route oral, dose 5 mg/kg, time <=24; conditions: in vivo
Method in brief: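 Male Sprague-Dawley rats (180-220 g, n = 3) were dosed intragastrically at 5 mg/kg in ethanol/saline (5:95). Plasma was collected at 0, 30 min, 1, 2, 4, 8, 12 and 24 h post-dose and quantified by LC-MS/MS. Pharmacokinetic parameters were derived from the plasma concentration-time profile.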

3T3-L1 [4] = assay: Activation of AMPK pathway in adipogenic cocktail-induced mouse 3T3-L1 cells with SiRNA-induced AMPKalpha knock down assessed as decrease in C/EBPalpha protein expression at 1 uM after 24 hrs by Western blot analysis; format: cell-based
Method in brief: (§1)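 3T3-L1 cells at 80% density transfected with 50 nM AMPKα siRNA or negative control for 24 h. Once confluent, differentiated with adipogenic cocktail with or without compound. Protein by Western blot normalized to actin. TG measured by GPO-POD kit, normalized to BCA protein, expressed as % of control.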

Mus musculus [5] = assay: Antiobesity activity in high fat diet-induced obese C57BL/6J mouse model assessed as ALT level at 20 mg/kg, ip administered for every other days for 6 weeks by auto-analyzer method (reference value: 231.9 +/- 18.5 U/L); format: functional
Method in brief: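 Male C57BL/6J mice (7–8 weeks) fed HFC diet (60% fat, 1% cholesterol) for up to 14 weeks. From week 9, given 20 mg/kg i.p. every other day for 6 weeks in saline with 10% ethanol and 10% castor oil, or vehicle. Body weight and food intake recorded daily. At end, mice fasted 6 h, anesthetized, and blood collected into EDTA. Plasma chemistry run on an auto-analyzer; insulin by ultra-sensitive ELISA.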

3T3-L1 [6] = assay: Activation of AMPK pathway in adipogenic cocktail-induced mouse 3T3-L1 cells with SiRNA-induced AMPKalpha knock down assessed as decrease in TG level at 1 uM after 6 days by GPO-POD assay; format: cell-based; conditions: time 6.0 day; method in brief: as §1
[7] = Oral bioavailability in Sprague-Dawley rat at 5 mg/kg up to 24 hrs by LC-MS/MS analysis; format: ADME, organism-based; conditions: in vivo
Method in brief: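 Male SD rats (180–220 g, n = 3) received compound in ethanol/saline (5:95), either intravenously at 2 mg/kg or intragastrically at 5 mg/kg. Plasma was sampled at 0, 0.5, 1, 2, 4, 8, 12 and 24 h. Concentrations were measured by LC-MS/MS, and PK parameters were calculated from the concentration–time data.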

C2C12 [8] = assay: Activation of AMPK pathway in mouse C2C12 cells assessed as increase in glucose uptake at 0.3 to 1 uM after 6 hrs in presence of insulin by 2-NBDG/Hoechst 33342 staining based Confocal microscopic method; format: cell-based; conditions: filed as activator, dose 0.3-1 µM
Method in brief: (§2)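 C2C12 myoblasts kept in DMEM with 10% FBS and 1% penicillin/streptomycin at 37 °C under 5% CO2.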

3T3-L1 [9] = assay: Inhibition of mouse 3T3-L1 cells adipocyte differentiation assessed as reduction in adipogenic cocktail-induced SREBP-1c protein expression at 0.3 to 1 uM after 24 hrs by Western blot analysis; format: functional, cell-based; conditions: dose 0.3-1 µM
Method in brief: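 3T3-L1 preadipocytes were exposed to adipogenic cocktail with compound (0.3 or 1 µM) and harvested on day 1. Lysates were resolved by SDS-PAGE, immunoblotted (primary antibody overnight at 4 °C, HRP secondary) and quantified by densitometry normalized to actin.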

3T3-L1 [10] = assay: Activation of AMPK pathway in mouse 3T3-L1 cells assessed as increase in ACSL mRNA expression at 0.3 to 1 uM after 24 hrs by RT-qPCR analysis; format: cell-based; conditions: filed as activator, dose 0.3-1 µM
Mus musculus [11] = assay: Antiobesity activity in high fat diet-induced obese C57BL/6J mouse model assessed as decrease in AUC of ITT at 20 mg/kg, ip administered for every other days for 6 weeks by ITT method; format: functional, organism-based
Method in brief: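 Male C57BL/6J mice on HFC diet dosed i.p. For GTT, after 3 weeks of treatment: 6 h fast, then i.p. glucose 2 g/kg. For ITT, after 6 weeks: 6 h fast, then i.p. insulin 0.4 U/mouse. Tail-vein glucose measured at 0, 15, 30, 60 and 120 min; AUC calculated.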

Mus musculus [12] = assay: Antiobesity activity in high fat diet-induced obese C57BL/6J mouse model assessed as total bilirubin level at 20 mg/kg, ip administered for every other days for 6 weeks by auto-analyzer method (reference value: 1.3 +/- 0.12 mM); format: functional
3T3-L1 [13] = assay: Activation of AMPK pathway in adipogenic cocktail-induced mouse 3T3-L1 cells assessed as increase in AMP to ATP ratio at 0.3 to 1 uM after 24 hrs; format: cell-based; conditions: filed as activator, dose 0.3-1 µM
3T3-L1 [14] = assay: Lipid lowering activity in mouse 3T3-L1 cells assessed as reduction in adipogenic cocktail-induced triglyceride levels at 5 uM incubated for 6 days by GPO-POD assay relative to control; format: functional; parameters: scale not given: the % may be the effect or the level left; conditions: time 6 day
Method in brief: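 Confluent 3T3-L1 cells were treated from day 0 in cocktail (IBMX, dexamethasone, insulin) for 3 days, then re-dosed in insulin medium for 3 more days. For dose–response, concentrations were 0–10 µM (0.01, 0.1, 0.3, 1, 3, 10). On day 6, cells were lysed in 0.2% Triton X-100 and TG was measured by GPO-POD and normalized to BCA protein as % of control. EC50 was fitted from the dose–response. N = 4.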

3T3-L1 [15] = assay: Activation of AMPK pathway in mouse 3T3-L1 cells assessed as increase in ACSL mRNA expression at 1 uM after 24 hrs by RT-qPCR analysis; format: cell-based; conditions: filed as activator
[16] = AUC(0 to t) in Sprague-Dawley rat at 2 mg/kg, iv up to 24 hrs by LC-MS/MS analysis; conditions: in vivo
[17] = AUC(0 to infinity) in Sprague-Dawley rat at 2 mg/kg, iv up to 24 hrs by LC-MS/MS analysis; conditions: in vivo
C2C12 [18] = assay: Activation of AMPK pathway in mouse C2C12 cells assessed as increase in glucose uptake at 1 uM after 6 hrs by 2-NBDG/Hoechst 33342 staining based Confocal microscopic method; format: cell-based; conditions: filed as activator; method in brief: as §2
3T3-L1 [19] = assay: Activation of AMPK pathway in mouse 3T3-L1 cells assessed as increase in NRF2 mRNA expression at 1 uM after 24 hrs by RT-qPCR analysis; format: cell-based; conditions: filed as activator

| SMILES | inhibition (3T3-L1 [1]) | Activity (Mus musculus [2]) | AUC(0-inf) [3] [ng·h/mL] | Activity (3T3-L1 [4]) | Activity (Mus musculus [5]) [U/L] | Activity (3T3-L1 [6]) | bioavailability [7] [%] | Activity (C2C12 [8]) | inhibition (3T3-L1 [9]) | Activity (3T3-L1 [10]) | Activity (Mus musculus [11]) | Activity (Mus musculus [12]) [mmol] | Activity (3T3-L1 [13]) | Activity (3T3-L1 [14]) [%] | Activity (3T3-L1 [15]) | AUC(0-t) at 24 h [16] [ng·h/mL] | AUC(0-inf) [17] [ng·h/mL] | Activity (C2C12 [18]) | Activity (3T3-L1 [19]) |
| --- | --- | --- | --- | --- | --- | --- | --- | --- | --- | --- | --- | --- | --- | --- | --- | --- | --- | --- | --- |
| COc1ccc2[nH]c(-c3nc(NCCCCN4CCCC4)c4ccccc4n3)c(C=O)c2c1 | Active | Tde | 384 | inactive | 52 | inactive | 48.6 | Active | Active | Active | Active | 0.9 | Active | – | – | – | – | – | – |
| CN(C)CCCNc1nc(-c2[nH]c3ccccc3c2C=O)nc2ccccc12 | – | – | 294 | – | – | – | 43.8 | – | – | – | – | – | – | 89.3 | Active | 635 | 671 | Active | Active |
